Calls of active or inactive are those of the source. No cut-off for these calls is given here.
What was measured:
[1] = test system: HUVEC; assay: Effect on total JNK protein level in HUVEC at 0.1 to 10 uM pretreated for 24 hrs followed by H2O2-stimulation for 2 hrs by western blot analysis; type: cell-based; settings: human
[2] = biological target: Mitogen-activated protein kinase; ERK1/ERK2 (Homo sapiens) (UniProt P27361+P28482); assay: Inhibition of H2O2-induced ERK1/2 phosphorylation in HUVEC pretreated for 24 hrs followed by H2O2-stimulation after 2 hrs by western blot analysis; type: protein assay
Chain of Mitogen-activated protein kinase; ERK1/ERK2 (Homo sapiens) (P27361 whole entry, looked up): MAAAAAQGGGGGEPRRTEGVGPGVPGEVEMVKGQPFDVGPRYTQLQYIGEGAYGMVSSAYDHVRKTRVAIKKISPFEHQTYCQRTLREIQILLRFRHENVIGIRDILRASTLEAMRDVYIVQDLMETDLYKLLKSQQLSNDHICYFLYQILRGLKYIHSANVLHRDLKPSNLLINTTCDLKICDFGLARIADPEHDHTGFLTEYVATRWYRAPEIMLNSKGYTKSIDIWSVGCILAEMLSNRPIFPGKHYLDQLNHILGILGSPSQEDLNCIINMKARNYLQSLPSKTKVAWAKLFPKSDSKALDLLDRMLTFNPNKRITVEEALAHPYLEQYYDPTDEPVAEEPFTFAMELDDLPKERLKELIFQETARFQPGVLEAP
Chain of Mitogen-activated protein kinase; ERK1/ERK2 (Homo sapiens) (P28482 whole entry, looked up): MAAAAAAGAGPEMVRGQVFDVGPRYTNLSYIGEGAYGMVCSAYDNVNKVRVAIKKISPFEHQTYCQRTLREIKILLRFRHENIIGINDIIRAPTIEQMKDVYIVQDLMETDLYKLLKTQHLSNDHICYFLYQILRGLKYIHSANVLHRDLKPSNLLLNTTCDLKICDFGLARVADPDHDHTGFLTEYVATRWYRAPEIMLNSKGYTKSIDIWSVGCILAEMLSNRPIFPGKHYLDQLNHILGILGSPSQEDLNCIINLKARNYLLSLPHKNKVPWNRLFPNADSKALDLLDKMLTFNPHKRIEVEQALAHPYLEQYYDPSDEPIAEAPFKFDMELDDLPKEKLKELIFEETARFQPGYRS

[3] = test system: HUVEC; assay: Cytoprotective activity against H2O2-induced cell injury in HUVEC assessed as inhibition of apoptosis by measuring early apoptotic cells at 10 uM pretreated for 24 hrs followed by H2O2-stimulation after 2 hrs by Annexin-V-APC/7AAD staining based flow cytometry (reference value: 34.96%); type: functional, Homo sapiens; design: scale not given: the % may be the effect or the level left
[4] = biological target: MAP kinase p38 (Homo sapiens) (UniProt O15264+Q15759+Q16539+P53778); assay: Inhibition of H2O2-induced p38 phosphorylation in HUVEC pretreated for 24 hrs followed by H2O2-stimulation after 2 hrs by western blot analysis
[5] = test system: HUVEC; assay: Cytoprotective activity against H2O2-induced cell injury in HUVEC assessed as inhibition of apoptosis by measuring necrotic cells at 10 uM pretreated for 24 hrs followed by H2O2-stimulation after 2 hrs by Annexin-V-APC/7AAD staining based flow cytometry (reference value: 0.45%); type: functional, Homo sapiens; design: scale not given: the % may be the effect or the level left
[6] = test system: HUVEC; assay: Cytoprotective activity against H2O2-induced cell injury in HUVEC assessed as decrease in MDA level pretreated for 24 hrs followed by H2O2-stimulation after 2 hrs; type: functional, cell-based; settings: Homo sapiens
In short: (§1)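 Pretreatment 24 h at 0.1, 1 and 10 μM before 0.5 mM H2O2 for 2 h in HUVECs; LDH release, MDA content, SOD activity and NO secretion then measured.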

[7] = test system: HUVEC; assay: Cytoprotective activity against H2O2-induced cell injury in HUVEC assessed as inhibition of apoptosis by measuring early apoptotic cells at 0.1 uM pretreated for 24 hrs followed by H2O2-stimulation after 2 hrs by Annexin-V-APC/7AAD staining based flow cytometry (reference value: 34.96%); type: functional, Homo sapiens; design: scale not given: the % may be the effect or the level left
[8] = test system: HUVEC; assay: Cytoprotective activity against H2O2-induced cell injury in HUVEC assessed as inhibition of apoptosis by measuring late apoptotic cells at 10 uM pretreated for 24 hrs followed by H2O2-stimulation after 2 hrs by Annexin-V-APC/7AAD staining based flow cytometry (reference value: 10.78%); type: functional, Homo sapiens; design: scale not given: the % may be the effect or the level left
[9] = test system: HUVEC; assay: Cytoprotective activity against H2O2-induced cell injury in HUVEC assessed as inhibition of apoptosis by measuring viable cells at 10 uM pretreated for 24 hrs followed by H2O2-stimulation after 2 hrs by Annexin-V-APC/7AAD staining based flow cytometry (reference value: 53.8%); type: functional, Homo sapiens
[10] = test system: HUVEC; assay: Cytoprotective activity against H2O2-induced cell injury in HUVEC assessed as level of reactive oxygen species by measuring fluorescence intensity at 0.1 to 10 uM pretreated for 24 hrs followed by H2O2-stimulation after 2 hrs by DCFH-DA staining based fluorescence assay (reference value: 3.3); type: functional, Homo sapiens
[11] = test system: HUVEC; assay: Effect on total p38 MAPK protein level in HUVEC at 0.1 to 10 uM pretreated for 24 hrs followed by H2O2-stimulation for 2 hrs by western blot analysis; type: cell-based; settings: human
[12] = test system: HUVEC; assay: Cytoprotective activity against H2O2-induced cell injury in HUVEC assessed as cell survival at 10 uM pretreated for 24 hrs followed by H2O2-stimulation after 2 hrs by MTT assay (reference value: 60.21%); type: functional; settings: Homo sapiens, read-out: Survival
[13] = test system: HUVEC; assay: Cytoprotective activity against H2O2-induced cell injury in HUVEC assessed as increase in cell survival pretreated for 24 hrs followed by H2O2-stimulation after 2 hrs by MTT assay; type: functional, cell-based; settings: Homo sapiens
In short: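 MTT survival of H2O2-injured HUVECs after pretreatment at 10, 1, 0.1 and 0.01 μM; compared with H2O2-only model group; EC50 derived from concentration–response; means ± SD, n = 3.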

[14] = test system: HUVEC; assay: Cytoprotective activity against H2O2-induced cell injury in HUVEC assessed as inhibition of apoptosis by measuring viable cells at 0.1 uM pretreated for 24 hrs followed by H2O2-stimulation after 2 hrs by Annexin-V-APC/7AAD staining based flow cytometry (reference value: 53.8%); type: functional, Homo sapiens
[15] = test system: HUVEC; assay: Cytoprotective activity against H2O2-induced cell injury in HUVEC assessed as inhibition of apoptosis by measuring late apoptotic cells at 0.1 uM pretreated for 24 hrs followed by H2O2-stimulation after 2 hrs by Annexin-V-APC/7AAD staining based flow cytometry (reference value: 10.78%); type: functional, Homo sapiens; design: scale not given: the % may be the effect or the level left
[16] = test system: HUVEC; assay: Cytoprotective activity against H2O2-induced cell injury in HUVEC assessed as increase in nitric oxide level pretreated for 24 hrs followed by H2O2-stimulation after 2 hrs by DAF-FM-DA probe based fluorescent imaging analysis; type: functional; settings: Homo sapiens; in short: as §1
[17] = test system: HUVEC; assay: Cytoprotective activity against H2O2-induced cell injury in HUVEC assessed as inhibition of apoptosis by measuring necrotic cells at 0.1 uM pretreated for 24 hrs followed by H2O2-stimulation after 2 hrs by Annexin-V-APC/7AAD staining based flow cytometry (reference value: 0.45%); type: functional, Homo sapiens; design: scale not given: the % may be the effect or the level left
[18] = test system: HUVEC; assay: Cytotoxicity against HUVEC assessed as increase in cell viability at 0.1 to 50 uM after 24 hrs by MTT assay relative to control; type: cell-based; settings: human
In short: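 Normal HUVECs incubated 24 h with 0.1−50 μM, no H2O2; viability by MTT assay; means ± SD, n = 3.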

[19] = test system: HUVEC; assay: Cytoprotective activity against H2O2-induced cell injury in HUVEC assessed as cell survival at 0.01 uM pretreated for 24 hrs followed by H2O2-stimulation after 2 hrs by MTT assay (reference value: 60.21%); type: functional; settings: Homo sapiens, read-out: Survival
[20] = test system: HUVEC; assay: Cytoprotective activity against H2O2-induced cell injury in HUVEC assessed as increase in SOD activity pretreated for 24 hrs followed by H2O2-stimulation after 2 hrs; type: functional, cell-based; settings: Homo sapiens; in short: as §1
[21] = test system: HUVEC; assay: Cytoprotective activity against H2O2-induced cell injury in HUVEC assessed as inhibition of apoptosis by measuring viable cells at 1 uM pretreated for 24 hrs followed by H2O2-stimulation after 2 hrs by Annexin-V-APC/7AAD staining based flow cytometry (reference value: 53.8%); type: functional, Homo sapiens
[22] = biological target: c-Jun N-terminal kinase, JNK (Homo sapiens) (UniProt P45983+P53779+P45984); assay: Inhibition of H2O2-induced JNK phosphorylation in HUVEC pretreated for 24 hrs followed by H2O2-stimulation after 2 hrs by western blot analysis
[23] = test system: HUVEC; assay: Cytoprotective activity against H2O2-induced cell apoptosis in HUVEC pretreated for 24 hrs followed by H2O2-stimulation for 2 hrs by Annexin-V-APC/7AAD staining based flow cytometry; type: functional; settings: Homo sapiens
[24] = test system: HUVEC; assay: Cytoprotective activity against H2O2-induced cell injury in HUVEC assessed as increase in cell viability at 10 uM pretreated for 24 hrs followed by H2O2-stimulation after 2 hrs by MTT assay; type: functional, cell-based; settings: Homo sapiens
[25] = test system: HUVEC; assay: Cytoprotective activity against H2O2-induced cell injury in HUVEC assessed as decrease in level of reactive oxygen species pretreated for 24 hrs followed by H2O2-stimulation after 2 hrs by DCFH-DA staining based fluorescence assay; type: functional; settings: Homo sapiens
In short: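 DCF fluorescence imaging in HUVECs with or without pretreatment, exposed to H2O2; intensity expressed as percentage of control group fluorescence; means ± SD, n = 3.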

[26] = test system: HUVEC; assay: Cytoprotective activity against H2O2-induced cell injury in HUVEC assessed as decrease in LDH release pretreated for 24 hrs followed by H2O2-stimulation after 2 hrs; type: functional, cell-based; settings: Homo sapiens; in short: as §1
[27] = test system: HUVEC; assay: Effect on total ERK1/2 protein level in HUVEC at 0.1 to 10 uM pretreated for 24 hrs followed by H2O2-stimulation for 2 hrs by western blot analysis; type: cell-based; settings: human
[28] = test system: HUVEC; assay: Cytoprotective activity against H2O2-induced cell injury in HUVEC assessed as inhibition of apoptosis by measuring necrotic cells at 1 uM pretreated for 24 hrs followed by H2O2-stimulation after 2 hrs by Annexin-V-APC/7AAD staining based flow cytometry (reference value: 0.45%); type: functional, Homo sapiens; design: scale not given: the % may be the effect or the level left
[29] = test system: HUVEC; assay: Cytoprotective activity against H2O2-induced cell injury in HUVEC assessed as cell survival at 1 uM pretreated for 24 hrs followed by H2O2-stimulation after 2 hrs by MTT assay (reference value: 60.21%); type: functional; settings: Homo sapiens, read-out: Survival
[30] = test system: HUVEC; assay: Cytoprotective activity against H2O2-induced cell injury in HUVEC assessed as inhibition of apoptosis by measuring late apoptotic cells at 1 uM pretreated for 24 hrs followed by H2O2-stimulation after 2 hrs by Annexin-V-APC/7AAD staining based flow cytometry (reference value: 10.78%); type: functional, Homo sapiens; design: scale not given: the % may be the effect or the level left
[31] = test system: HUVEC; assay: Cytoprotective activity against H2O2-induced cell injury in HUVEC assessed as cell survival at 0.1 uM pretreated for 24 hrs followed by H2O2-stimulation after 2 hrs by MTT assay (reference value: 60.21%); type: functional; settings: Homo sapiens, read-out: Survival
[32] = test system: HUVEC; assay: Cytoprotective activity against H2O2-induced cell injury in HUVEC assessed as inhibition of apoptosis by measuring early apoptotic cells at 1 uM pretreated for 24 hrs followed by H2O2-stimulation after 2 hrs by Annexin-V-APC/7AAD staining based flow cytometry (reference value: 34.96%); type: functional, Homo sapiens; design: scale not given: the % may be the effect or the level left

C=C[C@]1(C)CC[C@@H](C(=C)COC(=O)/C=C/C(=O)OCC(=C)[C@@H]2CC[C@@](C)(C=C)[C@H](C(=C)C)C2)C[C@H]1C(=C)C
Activity [1]: Non-Toxic | inhibition [2]: Dose-dependent effect | Activity [3]: 12.82% | inhibition [4]: Dose-dependent effect | Activity [5]: 2.69% | Activity [6]: Dose-dependent effect | Activity [7]: 30.92% | Activity [8]: 12.71% | Activity [9]: 71.78% | Flu intensity [10]: 1.16 - 2.4 | Activity [11]: Non-Toxic | viability at 10 µM [12]: 97% | Activity [13]: Dose-dependent effect | EC50 [13]: 220 nM | Activity [14]: 58.55% | Activity [15]: 10.22% | Activity [16]: Dose-dependent effect | Activity [17]: 0.3% | Activity [18]: > 90% | viability at 0.01 µM [19]: 65.5% | Activity [20]: Dose-dependent effect | Activity [21]: 68.31% | inhibition [22]: Dose-dependent effect | Activity [23]: Dose-dependent effect | Activity [24]: Active | Activity [25]: Dose-dependent effect | Activity [26]: Dose-dependent effect | Activity [27]: Non-Toxic | Activity [28]: 0.18% | viability at 1 µM [29]: 85.5% | Activity [30]: 7.92% | viability at 0.1 µM [31]: 76.7% | Activity [32]: 23.59%
